Measurements published in ChEMBL document CHEMBL3232716, “Tailoring cytotoxicity of antimicrobial peptidomimetics with high activity against multidrug-resistant Escherichia coli” (J Med Chem, 2014).
pIC50: −log10 of the molar value. Converted amounts (≈) assume the structure as drawn. Square brackets hold non-standard residues; d marks the D form. Peptide text beside a SMILES is read from it. hArg = N=C(N)NCCCC[C@H](N)C(=O)O; Nspe = C[C@H](NCC(=O)O)c1ccccc1; Nphe = O=C(O)CNCc1ccccc1

What was measured:
[1] = Hemolytic activity in human RBC after 1 hr; assay type: ADME, cell-based; settings: Erythrocyte
Summary of the method: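 Fresh human erythrocytes washed in PBS pH 7.4. A 0.5% v/v suspension was mixed 1:1 with 2-fold dilutions of compound (8–1024 μM) and incubated 1 h at 37 °C, then centrifuged. Supernatant hemoglobin read at OD414. Melittin 400 μg/mL set 100% lysis and PBS set 0%. Value is the concentration giving 50% lysis.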

[2] = test system: Escherichia coli; experiment: Antibacterial activity against NDM-1 producing Escherichia coli clinical isolate 74859898 after 18 hrs by microdilution broth method; assay type: functional
[3] = test system: Escherichia coli; experiment: Antibacterial activity against extended-spectrum beta-lactamase producing multidrug-resistant and colistin-susceptible Escherichia coli CTX-M-15 clinical isolate Aar 11 after 18 hrs by microdilution broth method; assay type: functional
[4] = test system: HepG2; experiment: Cytotoxicity against human HepG2 cells after 1 hr by MTS/PMS assay; assay type: cell-based; settings: HepG2, 1 h
Summary of the method: (§1)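 Monolayers (passage 4–10) grown ~21–25 h to ~90% confluence. Seeding per well: HeLa 8000, HepG2 23 000, NIH 3T3 22 000, IEC-6 16 000, Caco-2 25 000. Cells washed with HBSS/10 mM Hepes pH 7.4 and exposed 1 h at 37 °C, 50 rpm, to compound 0–2000 μM in culture medium. MTS 240 μg/mL/PMS 2.4 μg/mL for 1.5–4 h, A492. Viability referenced to SDS and untreated controls; IC50 from one biological replicate in triplicate.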

[5] = test system: Acinetobacter baumannii; experiment: Antibacterial activity against multidrug-resistant Acinetobacter baumannii clinical isolate E2-1228625 after 18 hrs by microdilution broth method; assay type: functional
[6] = Cytotoxicity against mouse NIH/3T3 cells after 1 hr by MTS/PMS assay; assay type: cell-based; settings: NIH3T3, 1 h; summary of the method: as §1
[7] = test system: HUVEC; experiment: Cytotoxicity against HUVEC after 1 hr by MTS/PMS assay; assay type: cell-based; settings: Homo sapiens
Summary of the method: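 HUVEC seeded at 15 000 cells/well on collagen-coated wells (0.6 μg/cm2), passage 4–10, grown to ~90% confluence over 21–25 h. Cells exposed to compound (0–2000 μM) in F-12K medium for 1 h at 37 °C. MTS 240 μg/mL with PMS 9.6 μg/mL in HBSS for 1.5–4 h, then A492. Viability referenced to 0.2% SDS and untreated cells; IC50 reported.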

[8] = test system: Staphylococcus aureus; experiment: Antibacterial activity against methicillin-resistant Staphylococcus aureus ATCC 33591 after 18 hrs by microdilution broth method; assay type: functional
Summary of the method: (§2)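 CLSI broth microdilution. […] Incubated 35 °C in ambient air for 18 h. MIC taken as the lowest concentration with no visible growth versus the compound-free control. Reported as median and range of three independent biological replicates run on separate days.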

[9] = Binding affinity to synthetic POPC/POPG liposomal membrane at 20 uM by circular dichroism analysis; assay type: physicochemical; settings: artificial membrane
Summary of the method: (§3)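 CD spectra recorded with 20 μM test compound and 2 mM liposomes in 10 mM Tris buffer, pH 7.5. Liposomes were roughly 100 nm: POPC/POPG 7:3 (bacterial model) or POPC/POPG/cholesterol 5:3:2 (mammalian model). Lipid concentration was standardized by enzymatic phospholipid colorimetric assay.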

[10] = Binding affinity to cholesterol containing synthetic POPC/POPG liposomal membrane at 20 uM by circular dichroism analysis; assay type: physicochemical; settings: artificial membrane; summary of the method: as §3
[11] = test system: Escherichia coli; experiment: Antibacterial activity against Escherichia coli ATCC 25922 after 18 hrs by microdilution broth method; assay type: functional; summary of the method: as §2
[12] = test system: Caco-2; experiment: Cytotoxicity against human Caco2 cells after 1 hr by MTS/PMS assay; assay type: cell-based; settings: Caco-2, 1 h; summary of the method: as §1
[13] = Cytotoxicity against rat IEC-6 cells after 1 hr by MTS/PMS assay; assay type: cell-based; settings: IEC-6, 1 h; summary of the method: as §1
[14] = test system: Enterococcus faecium; experiment: Antibacterial activity against vancomycin-resistant Enterococcus faecium ATCC 700221 after 18 hrs by microdilution broth method; settings: ATCC 700221, 18 h
[15] = test system: HeLa; experiment: Cytotoxicity against human HeLa cells after 1 hr by MTS/PMS assay; assay type: cell-based; summary of the method: as §1
[16] = test system: Enterococcus faecalis; experiment: Antibacterial activity against vancomycin-resistant Enterococcus faecalis ATCC 700221 after 18 hrs by microdilution broth method; assay type: functional
Summary of the method: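 CLSI broth microdilution. Incubated 35 °C in ambient air for 18 h. MIC taken as the lowest concentration with no visible growth versus the compound-free control. Reported as median and range of three independent biological replicates run on separate days.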

[17] = clinical isolate 74859898, 18 h
[18] = clinical isolate E2-1228625, 18 h

Compound | pIC50 [1] | MIC [2, 17] [µM] | MIC ([3]; CTX-M-15, 18 h) [µM] | pIC50 [4] | MIC [5, 18] [µM] | pIC50 [6] | pIC50 [7] | MIC ([8]; ATCC 33591, 18 h) [µM] | Activity [9] | Activity [10] | MIC ([11]; ATCC 25922, 18 h) [µM] | pIC50 [12] | pIC50 [13] | MIC [14] [µM] | pIC50 [15] | other results
CC(=O)N[C@@H](CCCCN)C(=O)N(CCC(=O)N[C@@H](CCCCNC(=N)N)C(=O)N(CCC(=O)N[C@@H](CCCCN)C(=O)N(CCC(=O)N[C@@H](CCCCNC(=N)N)C(=O)N(CCC(=O)N[C@@H](CCCCN)C(=O)N(CCC(=O)N[C@@H](CCCCNC(=N)N)C(=O)N(CCC(=O)N[C@@H](CCCCN)C(=O)N(CCC(N)=O)Cc1ccccc1)Cc1ccccc1)Cc1ccccc1)Cc1ccccc1)Cc1ccccc1)Cc1ccccc1)Cc1ccccc1 | < 2.99 | 1 (≈ 2.21 µg/mL) | 1 (≈ 2.21 µg/mL) | 3.94 | 4 (≈ 8.84 µg/mL) | 3.76 | 3.34 | 16 (≈ 35.4 µg/mL) | Not Active | Not Active | 1 (≈ 2.21 µg/mL) | 3.45 | 3.58 | 16 (≈ 35.4 µg/mL) | 4.11 | –
CC(=O)N[C@@H](CCCCN)C(=O)N(CC(=O)N[C@@H](CCCCNC(=N)N)C(=O)N(CC(=O)N[C@@H](CCCCN)C(=O)N(CC(=O)N[C@@H](CCCCNC(=N)N)C(=O)N(CC(=O)N[C@@H](CCCCN)C(=O)N(CC(=O)N[C@@H](CCCCNC(=N)N)C(=O)N(CC(N)=O)Cc1ccccc1)Cc1ccccc1)Cc1ccccc1)Cc1ccccc1)Cc1ccccc1)Cc1ccccc1 (Ac-K[Nphe][hArg][Nphe]K[Nphe][hArg][Nphe]K[Nphe][hArg][Nphe]-NH2) | < 2.99 | 1 (≈ 1.84 µg/mL) | 2 (≈ 3.67 µg/mL) | 3.16 | 64 (≈ 118 µg/mL) | 3.20 | < 3.00 | 64 (≈ 118 µg/mL) | Not Active | Not Active | 2 (≈ 3.67 µg/mL) | < 3.00 | 3.20 | 32 (≈ 58.8 µg/mL) | 3.50 | –
CC(=O)N[C@@H](CCCCN)C(=O)N(CC(=O)N[C@@H](CCCCNC(=N)N)C(=O)N(CC(=O)N[C@@H](CCCCN)C(=O)N(CC(=O)N[C@@H](CCCCNC(=N)N)C(=O)N(CC(=O)N[C@@H](CCCCN)C(=O)N(CC(=O)N[C@@H](CCCCNC(=N)N)C(=O)N(CC(=O)N[C@@H](CCCCN)C(=O)N(CC(N)=O)[C@@H](C)c1ccccc1)[C@@H](C)c1ccccc1)[C@@H](C)c1ccccc1)[C@@H](C)c1ccccc1)[C@@H](C)c1ccccc1)[C@@H](C)c1ccccc1)[C@@H](C)c1ccccc1 (Ac-K[Nspe][hArg][Nspe]K[Nspe][hArg][Nspe]K[Nspe][hArg][Nspe]K[Nspe]-NH2) | – | 1 (≈ 2.21 µg/mL) | 2 (≈ 4.42 µg/mL) | 4.46 | 1 (≈ 2.21 µg/mL) | 4.17 | 3.84 | 16 (≈ 35.4 µg/mL) | Not Active | Not Active | 1 (≈ 2.21 µg/mL) | 3.74 | 4.52 | 4 (≈ 8.84 µg/mL) | 4.68 | –
CC(=O)N[C@@H](CCCCNC(=N)N)C(=O)N(CC(=O)N[C@@H](CCCCN)C(=O)N(CC(=O)N[C@@H](CCCCNC(=N)N)C(=O)N(CC(=O)N[C@@H](CCCCN)C(=O)N(CC(=O)N[C@@H](CCCCNC(=N)N)C(=O)N(CC(N)=O)Cc1ccccc1)Cc1ccccc1)Cc1ccccc1)Cc1ccccc1)Cc1ccccc1 (Ac-[hArg][Nphe]K[Nphe][hArg][Nphe]K[Nphe][hArg][Nphe]-NH2) | – | 8 (≈ 12.5 µg/mL) | 16 (≈ 25 µg/mL) | 3.01 | > 128 | < 3.00 | < 3.00 | 128 (≈ 200 µg/mL) | Not Active | Not Active | 8 (≈ 12.5 µg/mL) | < 3.00 | 3.01 | 128 (≈ 200 µg/mL) | 3.30 | –
CC(=O)N[C@@H](CCCCNC(=N)N)C(=O)N(CC(=O)N[C@@H](CCCCN)C(=O)N(CC(=O)N[C@@H](CCCCNC(=N)N)C(=O)N(CC(=O)N[C@@H](CCCCN)C(=O)N(CC(=O)N[C@@H](CCCCNC(=N)N)C(=O)N(CC(N)=O)[C@@H](C)c1ccccc1)[C@@H](C)c1ccccc1)[C@@H](C)c1ccccc1)[C@@H](C)c1ccccc1)[C@@H](C)c1ccccc1 (Ac-[hArg][Nspe]K[Nspe][hArg][Nspe]K[Nspe][hArg][Nspe]-NH2) | – | 8 (≈ 13.1 µg/mL) | 8 (≈ 13.1 µg/mL) | 3.85 | 16 (≈ 26.1 µg/mL) | 3.68 | 3.40 | 32 (≈ 52.2 µg/mL) | Not Active | Not Active | 8 (≈ 13.1 µg/mL) | 3.23 | 3.84 | 8 (≈ 13.1 µg/mL) | 3.78 | –
GENTAMICIN | – | – | – | – | – | – | – | – | – | – | – | – | – | – | – | MIC [2]: > 128 µM; MIC [16]: > 128 µM; MIC [3]: 32 µM; MIC [5]: > 128 µM; MIC [8]: 0.5 µM; MIC [11]: 0.25 µM
